Assay results as given in ChEMBL document CHEMBL1148007, “Synthesis of new S-derivatives of clubbed triazolyl thiazole as anti-Mycobacterium tuberculosis agents” (Bioorg Med Chem, 2007).
Converted amounts (≈) assume the structure as drawn.

Legend:
[1] = Cytotoxicity against Vero-C1008 cells at 6.25 to 50 ug/mL by neutral red uptake assay; assay type: cell-based; settings: chlorocebus sabaeus
How it was run: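 Vero-C-1008 cells exposed to 6.25 to 50 μg/mL compound; viability read by neutral red uptake.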

Staphylococcus aureus = assay: Antibacterial activity against Staphylococcus aureus at 50 to 100 uM after 24 hrs by well diffusion method; assay type: functional
How it was run: (§1)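 Nutrient agar plates with 10 mm wells cut by cork borer; 24-h subcultured bacteria swabbed on. Compounds dissolved in chloroform, 50 to 100 μM added to wells, gentamycin as standard. Incubated 24 h at 24–28 °C; inhibition zone diameter measured and converted to percent inhibition.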

Escherichia coli = assay: Antibacterial activity against Escherichia coli at 50 to 100 uM after 24 hrs by well diffusion method; assay type: functional; how it was run: as §1
Pseudomonas aeruginosa = assay: Antibacterial activity against Pseudomonas aeruginosa at 50 to 100 uM after 24 hrs by well diffusion method; assay type: functional; how it was run: as §1
Salmonella typhi = assay: Antibacterial activity against Salmonella typhi at 50 to 100 uM after 24 hrs by well diffusion method; assay type: functional, Salmonella enterica subsp. enterica serovar Typhi; design: unit not given here; how it was run: as §1
[2] = test system: Mycobacterium tuberculosis; assay: Antitubercular activity against Mycobacterium tuberculosis H37Rv by MABA assay; assay type: functional
How it was run: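 Actives re-tested at lower concentrations against H37Rv (ATCC 27294) in BACTEC 12B medium by Microplate Alamar Blue Assay. MIC taken as lowest concentration giving […] fluorescence reduction versus controls; rifampin reference.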

Compound	Activity [1]	inhibition zone (Staphylococcus aureus)	inhibition zone (Escherichia coli)	inhibition zone (Pseudomonas aeruginosa)	Inhibition (Salmonella typhi)	MIC [2]	inhibition (Staphylococcus aureus)	inhibition (Escherichia coli)	inhibition (Pseudomonas aeruginosa)	inhibition (Salmonella typhi; Salmonella enterica subsp. enterica serovar Typhi)
CC(=O)NNC(=O)CSc1nnc(Cc2csc(NC(C)=O)n2)n1NC(=O)c1ccc(Cl)cc1	Non-toxic	27 mm	20 mm	19 mm	23	< 6.25 µg/mL	–	–	–	–
COC(=O)CSc1nnc(Cc2csc(NC(C)=O)n2)n1NC(=O)c1cccc([N+](=O)[O-])c1	Non-toxic	24 mm	20 mm	22 mm	18	< 6.25 µg/mL	–	–	–	–
CC(=O)Nc1nc(Cc2nnc(SCC(=O)NNC(=O)CCl)n2NC(=O)c2cccc([N+](=O)[O-])c2)cs1	Non-toxic	12 mm	18 mm	18 mm	14	< 6.25 µg/mL	–	–	–	–
Nn1c(S)nnc1Cc1csc(NCCC(=O)O)n1	Non-toxic	25 mm	20 mm	22 mm	16	< 6.25 µg/mL	–	–	–	–
CC(=O)Nc1nc(Cc2nnc(SCC(=O)NNC(=O)c3ccccc3)n2NC(=O)c2ccc(Cl)cc2)cs1	Non-toxic	28 mm	20 mm	22 mm	17	< 6.25 µg/mL	–	–	–	–
O=C(CSc1nnc(Cc2csc(NC(=O)CCl)n2)n1NC(=O)c1cccc([N+](=O)[O-])c1)NNC(=O)c1ccccc1	Non-toxic	21 mm	10 mm	18 mm	18	< 6.25 µg/mL	–	–	–	–
O=C(Nc1nc(Cc2nnc(SCSc3nnc(Cc4csc(NC(=O)c5ccccc5)n4)n3NC(=O)c3cccc([N+](=O)[O-])c3)n2NC(=O)c2cccc([N+](=O)[O-])c2)cs1)c1ccccc1	Non-toxic	26 mm	24 mm	24 mm	19	< 6.25 µg/mL	–	–	–	–
COC(=O)CSc1nnc(Cc2csc(NC(=O)c3ccccc3)n2)n1NC(=O)c1cccc([N+](=O)[O-])c1	Non-toxic	22 mm	24 mm	11 mm	24	< 6.25 µg/mL	–	–	–	–
CC(=O)NNC(=O)CSc1nnc(Cc2csc(NC(=O)c3ccccc3)n2)n1NC(=O)c1cccc([N+](=O)[O-])c1	Non-toxic	20 mm	14 mm	18 mm	12	< 6.25 µg/mL	–	–	–	–
O=C(CSc1nnc(Cc2csc(NC(=O)c3ccccc3)n2)n1NC(=O)c1ccc(Cl)cc1)NNC(=O)c1ccccc1	Non-toxic	19 mm	18 mm	24 mm	18	< 6.25 µg/mL	–	–	–	–
Nn1c(S)nnc1CSc1nnc(Cc2csc(NC(=O)c3ccccc3)n2)n1NC(=O)c1cccc([N+](=O)[O-])c1	Non-toxic	24 mm	20 mm	27 mm	19	< 6.25 µg/mL	–	–	–	–
CC(=O)Nc1nc(Cc2nnc(SCc3nnc(S)n3N)n2NC(=O)c2cccc([N+](=O)[O-])c2)cs1	Non-toxic	18 mm	21 mm	13 mm	18	< 6.25 µg/mL	–	–	–	–
CC(=O)Nc1nc(Cc2nnc(SCC(=O)NNC(=O)CCl)n2NC(=O)c2ccc(Cl)cc2)cs1	Non-toxic	25 mm	18 mm	20 mm	20	< 6.25 µg/mL	–	–	–	–
O=C(O)CCNc1nc(Cc2nnc(SCC(=O)NNC(=O)c3ccccc3)n2NC(=O)c2cccc([N+](=O)[O-])c2)cs1	Non-toxic	12 mm	10 mm	10 mm	14	< 6.25 µg/mL	–	–	–	–
Nn1c(S)nnc1Cc1csc(NC(=O)CCl)n1	Non-toxic	18 mm	14 mm	17 mm	12	–	–	–	–	–
CC(=O)NNC(=O)CSc1nnc(Cc2csc(NC(=O)c3ccccc3)n2)n1NC(=O)c1ccc(Cl)cc1	Non-toxic	26 mm	21 mm	24 mm	19	< 6.25 µg/mL	–	–	–	–
CC(=O)Nc1nc(Cc2nnc(SCC#N)n2NC(=O)c2cccc([N+](=O)[O-])c2)cs1	Non-toxic	22 mm	20 mm	26 mm	21	< 6.25 µg/mL	–	–	–	–
CC(=O)Nc1nc(Cc2nnc(SCc3nnc(S)n3N)n2NC(=O)c2ccc(Cl)cc2)cs1	Non-toxic	28 mm	23 mm	21 mm	18	< 6.25 µg/mL	–	–	–	–

Compound	Activity [1]	inhibition zone (Staphylococcus aureus)	inhibition zone (Escherichia coli)	inhibition zone (Pseudomonas aeruginosa)	Inhibition (Salmonella typhi)	MIC [2]	inhibition (Staphylococcus aureus)	inhibition (Escherichia coli)	inhibition (Pseudomonas aeruginosa)	inhibition (Salmonella typhi; Salmonella enterica subsp. enterica serovar Typhi)
CC(=O)NNC(=O)CSc1nnc(Cc2csc(NCCC(=O)O)n2)n1NC(=O)c1ccc(Cl)cc1	Non-toxic	20 mm	26 mm	21 mm	18	< 6.25 µg/mL	–	–	–	–
Nn1c(S)nnc1CSc1nnc(Cc2csc(NC(=O)CCl)n2)n1NC(=O)c1ccc(Cl)cc1	Non-toxic	27 mm	22 mm	20 mm	20	< 6.25 µg/mL	–	–	–	–
O=C(CCl)NNC(=O)CSc1nnc(Cc2csc(NC(=O)CCl)n2)n1NC(=O)c1cccc([N+](=O)[O-])c1	Non-toxic	14 mm	12 mm	16 mm	18	< 6.25 µg/mL	–	–	–	–
CC(=O)NNC(=O)CSc1nnc(Cc2csc(NC(=O)CCl)n2)n1NC(=O)c1cccc([N+](=O)[O-])c1	Non-toxic	27 mm	18 mm	24 mm	24	< 6.25 µg/mL	–	–	–	–
O=C(O)CCNc1nc(Cc2nnc(SCSc3nnc(Cc4csc(NCCC(=O)O)n4)n3NC(=O)c3cccc([N+](=O)[O-])c3)n2NC(=O)c2cccc([N+](=O)[O-])c2)cs1	Non-toxic	25 mm	21 mm	26 mm	18	< 6.25 µg/mL	–	–	–	–
CC(=O)NNC(=O)CSc1nnc(Cc2csc(NC(C)=O)n2)n1NC(=O)c1cccc([N+](=O)[O-])c1	Non-toxic	33 mm	30 mm	34 mm	29	< 6.25 µg/mL	–	–	–	–
CC(=O)NNC(=O)CSc1nnc(Cc2csc(NCCC(=O)O)n2)n1NC(=O)c1cccc([N+](=O)[O-])c1	Non-toxic	24 mm	14 mm	10 mm	14	< 6.25 µg/mL	–	–	–	–
GENTAMICIN	–	–	–	–	–	–	34%	31%	35%	30%
COC(=O)CSc1nnc(Cc2csc(NC(=O)CCl)n2)n1NC(=O)c1ccc(Cl)cc1	Non-toxic	18 mm	10 mm	16 mm	12	< 6.25 µg/mL	–	–	–	–
O=C(O)CCNc1nc(Cc2nnc(SCC(=O)NNC(=O)CCl)n2NC(=O)c2cccc([N+](=O)[O-])c2)cs1	Non-toxic	24 mm	24 mm	26 mm	24	< 6.25 µg/mL	–	–	–	–
CO[C@H]1/C=C/O[C@@]2(C)Oc3c(C)c(O)c4c(O)c(c(/C=N/N5CCN(C)CC5)c(O)c4c3C2=O)NC(=O)/C(C)=C\C=C\[C@H](C)[C@H](O)[C@@H](C)[C@@H](O)[C@@H](C)[C@H](OC(C)=O)[C@@H]1C [RIFAMPIN]	–	–	–	–	–	0.015 µg/mL (≈ 0.0182 µM)	–	–	–	–
NNC(=O)CSc1nnc(Cc2csc(NCCC(=O)O)n2)n1NC(=O)c1ccc(Cl)cc1	Non-toxic	23 mm	18 mm	26 mm	22	< 6.25 µg/mL	–	–	–	–
CC(=O)NNC(=O)CSc1nnc(Cc2csc(NC(=O)CCl)n2)n1NC(=O)c1ccc(Cl)cc1	Non-toxic	25 mm	24 mm	21 mm	22	< 6.25 µg/mL	–	–	–	–
O=C(Nc1nc(Cc2nnc(SCSc3nnc(Cc4csc(NC(=O)c5ccccc5)n4)n3NC(=O)c3ccc(Cl)cc3)n2NC(=O)c2ccc(Cl)cc2)cs1)c1ccccc1	Non-toxic	29 mm	20 mm	27 mm	12	< 6.25 µg/mL	–	–	–	–
O=C(O)CCNc1nc(Cc2nnc(SCC(=O)NNC(=O)CCl)n2NC(=O)c2ccc(Cl)cc2)cs1	Non-toxic	–	–	–	–	< 6.25 µg/mL	–	–	–	–
O=C(CCl)NNC(=O)CSc1nnc(Cc2csc(NC(=O)CCl)n2)n1NC(=O)c1ccc(Cl)cc1	Non-toxic	24 mm	18 mm	–	–	< 6.25 µg/mL	–	–	–	–
COC(=O)CSc1nnc(Cc2csc(NCCC(=O)O)n2)n1NC(=O)c1cccc([N+](=O)[O-])c1	Non-toxic	22 mm	–	22 mm	20	< 6.25 µg/mL	–	–	–	–
